MT1-MMP act inh: blocks activation of human MT1-MMP; P50281; HT1080 RFP-PRO-GFP cells, GFP/RFP ratio fluorescence, overnight; percent of plate control window, DMSO zero; 360,000 compounds, 0.061% hits; AID 651647; GFP/RFP ratio change, % at 20 µM;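 active = GFP/RFP ratio change of at least 30% with cell ATP level not reduced by more than half and red fluorescence within 50% of control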
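Test system: HT1080 cells expressing an RFP-PRO-GFP fluorescent reporter construct / Compound dosing: single-point 20 µM compound, 1% DMSO / Schedule: cells overnight before dosing, compound overnight, 37 °C, 5% CO2 / Evaluation: GFP/RFP fluorescence ratio / Control set: DMSO and RFP-L50D-GFP cell wells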
Exocytosis inh: blocks lytic granule exocytosis. 360,000 compounds, 0.66% hits. inhibition, % at 10 µM. TALL-104 LAMP-1 surface exposure, flow cytometry; cells stimulated with thapsigargin and PMA. AID 651702;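 active = inhibition above about 55%, limit read from the data; inconclusive = no clear call, values can overlap the other calls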
ABCB6 inh MLPCN: inhibitors of human ABC transporter ABCB6. AID 602162. fluorescence ratio to DMSO, % at 10 µM. K562-ABCB6 porphyrin accumulation, flow cytometry, 1 h; active compounds read low. 360,000 compounds, 0.19% hits;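 active = fluorescence ratio to DMSO below 75%, the collection mean minus 3 SD; inconclusive = too few cells collected in the well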;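 note: signal is porphyrin accumulated inside mitochondria; 100% equals median channel fluorescence of DMSO control wells; lower ratio means ABCB6 inhibition with less porphyrin fluorescence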
FGF22 binding: shifts melting point of recombinant human FGF22; 340,000 compounds, 1.5% hits; activity (Tm shift, normalised), % at 9.99 µM; Q9HCT0; recombinant FGF22 thermal shift, SYPRO orange fluorescence; percent of sucrose octasulfate shift, DMSO zero;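 active = mean Tm shift, scaled 0 neutral to 100 positive control, at about 1.3% or above, every replicate too, limit read from the data; inconclusive = no clear call, values can overlap the other calls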
DAGLB inhibitor: diacylglycerol lipase beta (human) inhibition. HEK293T DAGLB membrane lysate, EnzChek fluorogenic substrate. inhibition, % at 5.17 µM. 340,000 compounds, 0.059% hits. Q8NCG7; in the data active = inhibition above about 34%;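 note: 0% = enzyme with vehicle and 100% = wells lacking enzyme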
VLA-4 inh: inhibition in a human VLA-4 binding assay; P13612; VLA-4 expressing cells, ligand binding flow cytometry; inhibition, % (about 7 µM as worked out from the volumes in the protocol); 330,000 compounds, 0.2% hits; in the data active = inhibition above about 50%
Target sequence (P13612 whole entry, looked up): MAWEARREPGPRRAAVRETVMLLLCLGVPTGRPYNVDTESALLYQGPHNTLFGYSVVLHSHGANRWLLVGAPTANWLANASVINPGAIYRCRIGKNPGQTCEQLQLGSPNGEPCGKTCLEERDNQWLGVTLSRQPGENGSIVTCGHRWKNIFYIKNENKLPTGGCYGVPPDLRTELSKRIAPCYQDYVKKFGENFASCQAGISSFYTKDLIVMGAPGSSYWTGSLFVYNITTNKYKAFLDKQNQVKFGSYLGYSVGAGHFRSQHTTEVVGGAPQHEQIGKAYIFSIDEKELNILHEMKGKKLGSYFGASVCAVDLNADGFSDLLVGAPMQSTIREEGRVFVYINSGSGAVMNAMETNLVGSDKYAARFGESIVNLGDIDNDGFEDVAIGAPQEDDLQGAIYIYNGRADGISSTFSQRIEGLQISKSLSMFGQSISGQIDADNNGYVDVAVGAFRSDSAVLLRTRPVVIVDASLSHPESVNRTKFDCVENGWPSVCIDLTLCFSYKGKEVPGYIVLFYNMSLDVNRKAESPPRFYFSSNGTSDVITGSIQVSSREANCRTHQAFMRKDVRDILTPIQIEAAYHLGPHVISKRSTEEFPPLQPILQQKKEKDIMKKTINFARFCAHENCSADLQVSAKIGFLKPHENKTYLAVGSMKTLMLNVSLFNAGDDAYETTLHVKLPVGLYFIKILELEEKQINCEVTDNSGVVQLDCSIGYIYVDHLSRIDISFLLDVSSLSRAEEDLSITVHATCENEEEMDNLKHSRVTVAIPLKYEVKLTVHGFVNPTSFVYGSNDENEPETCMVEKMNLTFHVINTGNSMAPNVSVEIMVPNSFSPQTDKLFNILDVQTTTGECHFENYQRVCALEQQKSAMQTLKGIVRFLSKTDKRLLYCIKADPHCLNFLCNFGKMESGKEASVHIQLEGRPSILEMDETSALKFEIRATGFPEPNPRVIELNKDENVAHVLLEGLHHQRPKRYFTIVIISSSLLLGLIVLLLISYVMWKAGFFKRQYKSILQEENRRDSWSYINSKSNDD
Active calls of the source: *; i = inactive; ? = inconclusive; / = no result given. Hits are enriched below; roughly 2% of the tested compounds scored in any of these assays.

SMILES	MT1-MMP act inh	Exocytosis inh	ABCB6 inh MLPCN	FGF22 binding	DAGLB inhibitor	VLA-4 inh
Nc1nc(SCCO)[nH]c(=O)c1NC(=O)c1ccccc1F	3	24	95	44*	-2	8
COc1ccccc1COC(=O)CN1C(=O)NC2(CCCCC2C)C1=O (centres undefined)	1	-2	96	43*	-1	/
CCOC(=O)c1cc(C#N)c(SCC(=O)Nc2ccc(C(C)=O)cc2)[nH]c1=O	1	-13	102	1.4*	10	17
O=C(Cc1cccs1)Nc1cccc([N+](=O)[O-])c1	1	3	106	43*	1	2
C[C@H](CO)N1C[C@H](C)[C@H](CN(C)C(=O)Nc2cccc3ccccc23)Oc2ccc(NC(=O)Nc3ccc4c(c3)OCO4)cc2CC1=O	/	/	/	0	/	/
COc1ccc2nc(NC(=O)CSc3nnnn3C)sc2c1	2	-6	96	43*	1	9
CC(=O)Oc1ccc(C(=O)Nc2ccccc2NC(=O)c2ccc(OC(C)=O)cc2)cc1	-6	58*	98	0	2	14
C/C=C/c1cnc2c(c1)C(=O)N([C@@H](C)CO)C[C@H](C)[C@@H](CN(C)Cc1cncnc1)O2	/	/	/	0	/	/
C[C@@H]1CCCCO[C@H](CN(C)S(=O)(=O)c2cccs2)[C@H](C)CN([C@@H](C)CO)C(=O)c2cc(NC(=O)Nc3ccc(C(F)(F)F)cc3)ccc2O1	/	/	/	0	/	/
CCOc1cc(CNCCO)cc(Br)c1OCc1ccccc1Cl	-5	11	102	/	-5	24
Cc1csc(SCC(=O)Nc2ccccc2[N+](=O)[O-])n1	1	7	99	44*	-3	-6
CC(C)(c1cc(Br)c(O)c(Br)c1)c1cc(Br)c(O)c(Br)c1	6	1	101	1.6*	31	4
CO[C@H]1CN(C)C(=O)c2cc(NS(=O)(=O)c3ccccc3)ccc2OC[C@H](C)N(Cc2ccccn2)C[C@H]1C	/	/	/	0	/	/
COc1cccc(NC(=O)N(C)C[C@H]2Oc3cc(C#Cc4ccccc4)ccc3S(=O)(=O)N([C@@H](C)CO)C[C@H]2C)c1	/	/	/	1.4*	/	/
C[C@@H]1CN([C@@H](C)CO)S(=O)(=O)c2ccc(Br)cc2O[C@H]1CN(C)C(=O)C1CC1	/	/	/	1	/	/
C[C@H]1CN([C@@H](C)CO)C(=O)c2cc(C3=CCCCC3)cnc2O[C@@H]1CN(C)C(=O)c1ccc2c(c1)OCO2	/	/	/	0	/	/
Cc1nc2nc(SCC(=O)O)nn2c(C)c1Cc1ccccc1Cl	3	-3	99	43*	-1	-2
COc1ccc(/C=N/NC(=O)CNc2ccc(Br)cc2)c(C(=O)O)c1OC	1	-2	102	44*	-2	0
O=C(Cc1ccc(F)cc1)N1CCN(c2ccc([N+](=O)[O-])cc2)CC1	3	0	103	0	3	-16
CSc1ccc(S(=O)(=O)NCc2ccc(Cl)cc2Cl)cc1	4	100*	99	/	-9	-1
Cc1ccc(C(F)(F)F)cc1NC(N)=S	-3	-2	104	44*	-1	1
CC(C)NC(=O)N(C)C[C@H]1Oc2cc(C#CCN(C)C)ccc2S(=O)(=O)N([C@@H](C)CO)C[C@@H]1C	/	/	/	0	/	/
CNc1cc(C)nc(-n2nc(C)cc2C)n1	5	0	94	/	-1	-13
O=C(CNc1ccc2ccccc2c1)N/N=C/c1ccc(OC(=O)/C=C/c2ccco2)cc1	-13	1	84	44*	-2	-9
C[C@@H]1CN([C@H](C)CO)C(=O)Cc2cc(NS(=O)(=O)c3cn(C)cn3)ccc2O[C@@H]1CN(C)Cc1ccc(C(=O)O)cc1	/	/	/	0	/	/
SMILES	MT1-MMP act inh	Exocytosis inh	ABCB6 inh MLPCN	FGF22 binding	DAGLB inhibitor	VLA-4 inh
COCCN(C(=O)Cc1cccs1)C(C(=O)NCc1ccc(OC)cc1)c1ccc(C)cc1 (centres undefined)	-5	1	97	/	0	31
CSc1nsc2nc(=O)c(/C=C3\C(C)=Nc4ccc(C)cc43)c(N)n12	-9	78*	121	0	9	-14
O=C1CNC(=S)N1Cc1ccc(F)cc1	-8	-2	96	/	0	13
O=C(CCN1C(=O)C2C3C=CC(C3)C2C1=O)N1CCCCC1 (centres undefined)	2	-2	98	43*	2	-7
COCC(=O)Nc1ccc2c(c1)C(=O)N(C)C[C@@H](OC)[C@H](C)CN(Cc1ccccc1)[C@H](C)CO2	/	/	/	0	/	/
COc1cc(C(=O)O/N=C2\C=CC(=O)C=C2C)cc(OC)c1OC	5	12	100	43*	2	-20
CCN(CC)C(=O)c1nc[nH]c1C(=O)N1CCC(C)CC1	1	-3	101	9.1*	-1	-7
COc1ccc(C(=O)Nc2ccc(S(=O)(=O)N3CCOCC3)cc2)cc1[N+](=O)[O-]	4	-1	101	0	1	15
O=C(C[C@@H]1CC[C@H]2[C@@H](COC[C@H](O)CN2C(=O)c2ccccc2F)O1)N1CCOCC1	/	/	/	0	/	/
CCC(CC)NCC(O)COc1ccc(Br)cc1 (centres undefined)	7	0	98	0	-1	16
COc1ccccc1C1=NC(c2ccc(C)cc2)N=C1C (centres undefined)	3	0	103	44*	-6	-4
COc1cc(OC)c(OC)cc1/C=C/c1cc(C(F)(F)F)[nH]c(=O)n1	-59	4	118	43*	2	-1
COc1ccccc1OCC(=O)NCCNC(=O)COc1ccccc1OC	3	-4	101	/	-4	-9
COC(=O)c1ccc(/C=C2\Oc3ccccc3NC2=O)cc1	2	-16	95	0	-1	-2
C[C@H](CO)N1C[C@H](C)[C@@H](CN(C)CC2CC2)Oc2c(NC(=O)Nc3ccc(F)cc3)cccc2C1=O	/	/	/	0	/	/
Cc1cccc(NC(=O)CN2C(=O)N/C(=C/c3cc(C)n(C)c3C)C2=O)c1	-6	-2	89	44*	5	/
Cc1noc(C)c1S(=O)(=O)Nc1ccc2c(c1)CC(=O)N([C@H](C)CO)C[C@@H](C)[C@H](CN(C)CC1CC1)O2	/	/	/	0	/	/
O=S(=O)(Nc1cc2nc3ccccc3nc2n1Cc1ccccc1)c1ccc(Cl)cc1	-62	66*	141	0	12	-23
O=C(CC1C(=O)N(c2ccc(Cl)cc2)C(=S)N1CCc1ccncc1)Nc1ccc(F)cc1 (centres undefined)	-2	0	100	2.3*	1	19
Cc1ccc(-c2nc(C)c(C(=O)O)s2)cc1	-3	0	101	43*	1	2
O=C(c1ccccc1)c1c2c(cc3sc4ccccc4[n+]13)-c1cccc3cccc-2c13	-29	88*	404	/	5	i

From PubChem
